GSTO1 inh: counter-screen for RBBP9 inhibitors: inhibitors of human GSTO1 | P78417 | recombinant GSTO1, activity-based probe fluorescence polarization | inhibition, % at 5.96 µM | 300,000 tested, 1.1% active | AID 1974;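 active means inhibition above the campaign mean inhibition plus 3 SD, cut at about 35% in these data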;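 further: 0% = GSTO1-1 with DMSO and 100% = wells lacking GSTO1-1 enzyme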
PAD4 FP inh: blocks human protein arginine deiminase 4. 330,000 tested, 0.41% active. inhibition, % at 6.36 µM. recombinant PAD4, RCA probe fluorescence polarization. AID 485272. Q9UM07;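 active means percent inhibition above a cutoff equal to the mean of all tested compounds plus 3 SD, cut at about 15% in these data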;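 further: 0% = PAD4 with RCA probe and DMSO and 100% = probe without PAD4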
Target sequence (Q9UM07 whole entry, looked up): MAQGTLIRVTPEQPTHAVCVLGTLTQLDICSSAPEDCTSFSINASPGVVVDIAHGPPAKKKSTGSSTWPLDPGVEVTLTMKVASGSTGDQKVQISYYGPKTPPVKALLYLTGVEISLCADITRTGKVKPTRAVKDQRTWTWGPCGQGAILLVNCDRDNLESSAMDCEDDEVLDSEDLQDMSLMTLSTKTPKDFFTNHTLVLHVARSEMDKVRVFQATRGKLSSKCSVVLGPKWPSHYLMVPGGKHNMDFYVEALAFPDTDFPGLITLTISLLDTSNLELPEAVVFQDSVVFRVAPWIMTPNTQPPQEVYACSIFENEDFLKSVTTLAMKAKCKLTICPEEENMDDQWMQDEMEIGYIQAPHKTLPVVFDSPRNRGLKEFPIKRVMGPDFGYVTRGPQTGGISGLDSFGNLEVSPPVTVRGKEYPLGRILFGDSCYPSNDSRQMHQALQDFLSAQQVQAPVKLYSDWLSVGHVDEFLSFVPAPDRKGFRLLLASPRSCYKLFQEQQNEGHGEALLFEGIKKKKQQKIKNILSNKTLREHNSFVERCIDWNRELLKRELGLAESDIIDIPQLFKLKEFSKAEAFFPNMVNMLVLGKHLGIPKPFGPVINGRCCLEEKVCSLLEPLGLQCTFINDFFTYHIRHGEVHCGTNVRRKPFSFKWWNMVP
TDP2 absorb: blocks human TDP2 phosphodiesterase activity | O95551 | inhibition, % at 12.8 µM | 370,000 tested, 0.34% active | recombinant TDP2, T5PNP hydrolysis, p-nitrophenol absorbance 415 nm | AID 720702;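 active means inhibition above the mean of all tested compounds plus 3 SD, set per campaign, cut at about 25% in these data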;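 further: 0% = DMSO with enzyme and 100% = buffer with substrate but no TDP2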
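Incubation: 2 h at 37 °C; Test system: recombinant human TDP2; Quantity: enzyme 120 nM; Read-out basis: percent inhibition; Medium: 50 mM Tris-HCl pH 7.5 with Mg2+, KCl, DTT, BSA; Repeats: single replicate; Compound: 12.8 µM single point, 1% DMSO; Signal: epi absorbance; Reagent: 5 mM T5PNP chromogenic substrate; Benchmarks: no-enzyme high, DMSO-plus-enzyme low.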
CTSL1 counter: cathepsin L1 inhibition, PFM18AAP counter-screen; recombinant F. hepatica cathepsin L1, Z-Leu-Arg-MCA fluorescence; inhibition, % at 5.96 µM; 300,000 tested, 0.49% active; AID 1906;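 active means inhibition above the mean of all tested compounds plus 3 SD, set per screening campaign, cut at about 17% in these data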;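 further: 0% = plate median of test compound wells and 100% = 1 µM Z-Phe-Ala-diazomethylketone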
PAD4 confirm: PAD4 (human) inhibition, confirmed. 1,200 tested, 28% active. recombinant PAD4, RCA probe fluorescence polarization. shares compounds with PAD4 FP inh. inhibition, % at 6.36 µM. AID 488796;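 active means mean inhibition across replicates above the hit cutoff set by the earlier primary screen, cut at about 15% in these data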;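 further: inhibitors block active-site labeling by the probe so polarization falls; 0% = PAD4 with probe and DMSO and 100% = probe without PAD4 enzyme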
* marks the source's active call; other numbers are inactive results; x = no result shown. This is a sample that favours compounds with a hit; in the whole collection about 1.4% have one here.

SMILES | GSTO1 inh | PAD4 FP inh | TDP2 absorb | CTSL1 counter | PAD4 confirm
CCOC(=O)[C@]12CCCC=C1N(Cc1ccc(OC)cc1)C(=O)[C@@H]2CC(=O)N1CCCC1 | x | x | -3 | x | x
CN(CCc1ccccn1)C(=O)c1ccc(Sc2ccccc2Cl)c([N+](=O)[O-])c1 | x | x | 4 | x | x
Cc1[nH]c2ccccc2c1C(C#N)(C#N)C1C(=O)c2ccccc2C1=O | 73* | 37* | 18 | 3 | -1
CC(=O)Nc1ccc(S(=O)(=O)NCc2nc(-c3ccccc3)no2)cc1 | 13 | 2 | -1 | 2 | x
Cn1c(CN2CCOCC2)nnc1SCC(=O)Nc1ccc2c(c1)OCCO2 | -5 | 42* | -3 | 2 | 10
COc1c(N2CCN[C@H](C)C2)c(F)cc2c(=O)c(C(=O)O)cn(C3CC3)c12 | 2 | -3 | x | -5 | x
Cc1ccc(CNC(=O)c2ccc(C)c(S(=O)(=O)N3CCCCC3)c2)cc1 | x | 105* | -5 | x | 10
COC(=O)[C@]12C[C@H](CC(=O)NCC3CCCCC3)C(=O)N(Cc3cccc4ccccc34)C1=C[C@H](C(C)C)O[C@@H]2C1CC1 | x | x | 0 | x | x
CC(=O)Nc1ccc(S(=O)(=O)NCc2ccc3c(c2)cc(C)n3C)cc1 | 1 | 16* | -8 | 1 | 7
Cc1cccc(NC(=S)NCc2ccc3c(c2)cc(C)n3C)c1C | 2 | 19* | -12 | 6 | -4
C[N+]1(C)[C@H]2CC[C@H]1CC(OC(=O)C(O)c1ccccc1)C2 (stereo partly specified) | x | x | 0 | x | x
Cc1ccc(NC(=O)c2ccc3c(c2)OCCO3)nc1 | -3 | 16* | 4 | 5 | 12
CC(=O)c1c(C(C)=O)c(C)n(-c2cccc([N+](=O)[O-])c2)c1C | 14 | 0 | -16 | -2 | x
CCN(C(=O)COC(=O)c1cc(-c2cccc3ccccc23)nc2ccccc12)C1CCS(=O)(=O)C1 (stereo unspecified) | 8 | 24* | 3 | -19 | 12
Nc1ccc(C(=O)O)cc1 | 2 | -3 | -2 | 1 | x
c1ccc(-c2nnc3n2N=C(c2ccc4ccccc4c2)CS3)nc1 | x | x | 3 | x | x
Cn1c(SCC(=O)Nc2ccc(Br)cn2)nnc1C1CC1 | 4 | 156* | -8 | 2 | 23*
O=Cc1ccc(Sc2nnc(-c3ccccc3)o2)c([N+](=O)[O-])c1 | 23 | 24* | x | 0 | 24*
Cc1c(C(=O)N2CCCCC2)c(S(=O)(=O)N2CCN(c3ccc(Cl)cc3)CC2)c(C)n1C | 0 | 68* | 10 | 3 | 3
CC(C)c1ccc(/C=N/n2nnnc2Nc2ccccc2)cc1 | 2 | 15* | 1 | -1 | 6
O=S(=O)(c1cc(Cl)ccc1Cl)N1CCc2ccccc21 | 7 | -2 | 2 | -2 | x
CCSc1c([N+](=O)[O-])c(=O)n(-c2ccccc2)c2ccccc12 | -8 | 23* | -7 | 4 | 21*
Cc1ccnc(NC(=O)c2cc3cc(F)ccc3s2)c1 | -8 | 17* | -5 | 1 | 25*
CCCC(=O)OC12CCCN(C1)/C(=C/c1cccc(Cl)c1)C2 (stereo unspecified) | x | x | -2 | x | x
Cc1ccc(CSc2nnc(-c3cc(-c4ccc(C)cc4)n[nH]3)n2N)cc1 | x | x | -1 | x | x
SMILES | GSTO1 inh | PAD4 FP inh | TDP2 absorb | CTSL1 counter | PAD4 confirm
CCOC(=O)c1csc(NC(=O)C2CCCN(S(=O)(=O)c3ccccc3)C2)n1 (stereo unspecified) | x | x | -1 | x | x
CCc1cc(SC#N)cc(CC)c1NC(=O)CCl | 71* | 16* | -5 | 7 | -4
O=C(NC1CCCCC1)C(c1cccs1)N(CCCN1CCOCC1)C(=O)c1ccc(-c2ccccc2)[nH]1 (stereo unspecified) | 0 | 63* | 9 | 1 | -5
N#CCCN(Cc1ccccc1)C(=O)c1cccs1 | -1 | 31* | -1 | -2 | 8
CC(=O)c1cccc(OCc2cc(C(=O)N3CCSCC3)no2)c1 | -1 | 35* | -19 | 0 | 6
C[C@@H]1C[C@@H]2O[C@H]2CCCCC(=O)Cc2cc(O)cc(O)c2C(=O)O1 | x | x | -4 | x | x
CC1=NN(c2ccc(C(=O)O)c(N)c2)C(=O)C1 | 63* | 25* | 15 | 6 | 17*
Nc1cc(=O)[nH]c(SCC(=O)Nc2cccc([N+](=O)[O-])c2)n1 | -6 | 1 | 7 | 2 | x
Clc1cccc(CNc2nc(-c3ccccn3)nnc2-c2ccccc2)c1 | x | x | -10 | x | x
C=CCN1C=C2C(=O)C(C)(OC(=O)CCC(=O)OC)C(=O)C=C2C=C1C1CC1 (stereo unspecified) | 37* | 17* | 4 | -2 | -11
CC(C)Cn1c(N)c(C(=O)NCCN2CCOCC2)c2nc3ccccc3nc21 | -2 | -4 | 9 | 1 | x
O=S1(=O)CCSC[C@@H](CN2CCOCC2)N1 | x | x | -6 | x | x
CCOC(=O)[C@@]12CCCC3=C1N(CCC3)C(=O)[C@H]2CC(=O)NCCCOC | x | x | 1 | x | x
C=CCn1c(NC)cc(=O)n(C)c1=O | 7 | 20* | -4 | -2 | 6
COC(=O)[C@@]12C[C@@H](CC(=O)NCc3cccc4ccccc34)C(=O)N(Cc3ccco3)C1=CCC(C)(C)C2 | x | x | 4 | x | x
Cc1ccc(-c2nc3sc(C#N)c(N)n3c(=O)c2C#N)cc1 | 36* | 62* | 5 | 11 | -4
CC(=O)Nc1sc2c(c1-c1nc3ccccc3s1)CCOC2 | x | x | 10 | x | x
CCCn1c(SCC(=O)Nc2ccc(Cl)cn2)nnc1C1CC1 | -6 | -4 | -12 | -2 | x
CCNC(=S)NS(=O)(=O)c1ccc(CC)cc1 | 7 | -3 | 5 | -2 | x
CCOC(=O)c1ccc(NC(=O)CSC2=NC(=O)C(CC)C(=O)N2)cc1 (stereo unspecified) | 0 | 21* | 8 | 0 | 20*
Cc1ccc(NC(=O)CSc2nnc(-c3cccnc3)n2Cc2ccco2)cc1C | x | x | 11 | x | x
CCOc1cccc(/C=N/NC(=S)Nc2ccccc2[N+](=O)[O-])c1O | -1 | -5 | 6 | -1 | x
CCOC(=O)C1=C(C)NC(=O)C(C#N)C1c1ccco1 (stereo unspecified) | -7 | 18* | -3 | 12 | 2
O=C(O)c1ccccc1C1=Nc2ccc(O)cc2Oc2cc(O)ccc21 | 17 | 26* | 8 | 4 | 35*
Cc1ccc(NC(=O)c2ccc(=O)[nH]n2)cc1S(=O)(=O)Nc1ccc(SC(F)F)cc1 | x | 22* | -4 | x | 5
SMILES | GSTO1 inh | PAD4 FP inh | TDP2 absorb | CTSL1 counter | PAD4 confirm
O=C1CC(Nc2ccc(N3CCOCC3)cc2)C(=O)N1c1ccccc1F (stereo unspecified) | 5 | 16* | 10 | 4 | 9
COc1ccc(CCN2C(=O)CC(Nc3ccc(N4CCOCC4)cc3)C2=O)cc1OC (stereo unspecified) | 4 | 20* | 11 | 0 | 19*
CCn1c(=NC(=O)CSC(C)=O)sc2cc(F)ccc21 | -13 | 16* | 17 | -11 | 4
O=C(Nc1ccccc1Oc1ccccc1)NC1CCCCN(Cc2ccc(Cl)cc2)C1=O (stereo unspecified) | x | x | 6 | x | x
CCCc1nc(SCC(=O)Nc2nnc(SCC)s2)c2c(=O)n(C)c(=O)n(C)c2n1 | 8 | 2 | 1 | 0 | x
O=C1CCCC(O)=C1N=Nc1c(Cl)cc(C(F)(F)F)cc1Cl | 8 | 85* | -4 | 0 | 0
